Data published in ChEMBL document CHEMBL5506034, “Development of Inhibitors, Probes, and PROTAC Provides a Complete Toolbox to Study PARK7 in the Living Cell” (J Med Chem, 2024).
Each block holds one compound with its values, some of them ahead of it. Calls of active or inactive are those of the source. The calls are words filed in the database; no cut-off is given here.

What was measured:
[1] = target: Ubiquitin carboxyl-terminal hydrolase isozyme L1 (Homo sapiens) (UniProt P09936); test: Inhibition of UCHL1 in HEK293T cells incubated for 24 hrs by SDS-PAGE based fluorescence scanning Western blot analysis; assay type: cell-based
[2] = target: T1, Parkinson disease protein 7 (Homo sapiens) (UniProt Q99497); test: Binding affinity to PARK7 in human A549 cells assessed as band shift at 5 uM incubated for 24 hrs by SDS-PAGE based fluorescence scanning immunoblotting analysis; assay type: cell-based
T1 sequence (whole entry): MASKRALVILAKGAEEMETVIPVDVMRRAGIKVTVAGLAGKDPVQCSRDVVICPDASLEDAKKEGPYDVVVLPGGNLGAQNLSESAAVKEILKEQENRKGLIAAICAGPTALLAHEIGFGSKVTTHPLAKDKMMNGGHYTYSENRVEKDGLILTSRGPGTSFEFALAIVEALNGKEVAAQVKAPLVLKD
Summary of the method: (§1)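 Probes applied to intact HEK293T or A549 cells at 5 μM final for 24 h, then lysed. Read-out by SDS-PAGE fluorescence scan and immunoblot against PARK7, looking at the ~25 kDa labelled band, PARK7 band shift and extra bands.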

[3] = Drug penetration in human A549 cells at 5 uM incubated for 1 hrs by DAPI staining based confocal microscopic analysis; assay type: ADME, cell-based; settings: a549, 1 h
Summary of the method: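 A549 cells incubated with probes at 5 μM final over a time course (1–24 h). For microscopy, cells on coverslips were fixed in 3.7% formaldehyde/PBS for 20 min, mounted with DAPI and imaged by confocal (63× oil). In parallel, cells were lysed for SDS-PAGE fluorescence scan and PARK7 immunoblot.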

[4] = target: T1, Parkinson disease protein 7 (Homo sapiens); test: Binding affinity to PARK7 in A549 cells assessed as band shift at 5 uM incubated for 24 hrs by SDS-PAGE based fluorescence scanning immunoblotting analysis
[5] = target: T1, Parkinson disease protein 7 (Homo sapiens); test: Binding affinity to recombinant human PARK7 at 2 uM incubated for 1 hrs by coomassie staining based SDS-PAGE fluorescence scanning analysis relative to control
A549 (Homo sapiens) = test: Cellular protein labelling in A549 cells assessed as unspecific 55-75 kDa band formation at 5 uM by SDS-PAGE based fluorescence scanning immunoblotting analysis
[6] = target: T1, Parkinson disease protein 7 (Homo sapiens); test: Binding affinity to recombinant human PARK7 incubated for 1 hrs by coomassie staining based SDS-PAGE fluorescence scanning analysis; settings: dose 0.1-10 µM
A549 [7] = test: Cellular protein labelling in human A549 cells assessed as unspecific 55-75 kDa band formation at 5 uM by SDS-PAGE based fluorescence scanning immunoblotting analysis; assay type: functional, cell-based; summary of the method: as §1
[8] = target: T2, Protein cereblon/Parkinson disease protein 7 (Homo sapiens) (UniProt Q96SW2+Q99497); test: PROTAC activity at CRBN/PARK7 in human A549 cells assessed as induction of PARK7 degradation at 2 uM incubated for 8 hrs by Western blot analysis; assay type: cell-based
Summary of the method: (§2)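 A549 cells treated the day after seeding with PROTAC (0.1–5 μM) for 8 h. Lysates boiled in LDS with β-mercaptoethanol and run on 4–12% Bis-Tris/MOPS SDS-PAGE. PARK7 immunoblotted and normalized to DMSO; three independent biological replicates, mean ± SD, Student's t test.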

[9] = target: T1, Parkinson disease protein 7 (Homo sapiens); test: Binding affinity to PARK7 in HEK293T cells assessed as target engagement at 1 to 5 uM incubated for 24 hrs by SDS-PAGE based fluorescence scanning Western blot analysis; assay type: cell-based; settings: dose 1-5 µM
Summary of the method: (§3)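 Live HEK293T cells (DMEM, 7.5% FBS, 37 °C, 5% CO2) exposed to inhibitor for 24 h, then washed and lysed in Tris/NaCl/0.5% Triton X-100/2 mM TCEP pH 7.5 buffer. Lysate labelled with SulfoCy5 probe JYQ-92 (1 μM, 30 min). Residual PARK7 activity read by SDS-PAGE with Cy5-channel fluorescence scan, then immunoblot for PARK7 with β-actin as loading control.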

[10] = target: T1, Parkinson disease protein 7 (Homo sapiens); test: Inhibition of PARK7 in HEK293T cells at 0.1 to 20 uM incubated for 24 hrs by SDS-PAGE based fluorescence scanning analysis; assay type: cell-based; settings: dose 0.1-20 µM; summary of the method: as §3
A549 [11] = test: Cytotoxicity in human A549 cells assessed as reduction in cell viability upto 5 uM incubated for 72 hrs by CellTiter-Blue viability assay; assay type: toxicity, cell-based; settings: a549, 72 h
Summary of the method: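 A549 cells (5×10^3/well) exposed next day to inhibitor, with DMSO as control. Compound renewed at 36 h, then 36 h more (72 h total). Viability read by CellTiter-Blue, normalized to DMSO and background-corrected.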

[12] = target: T1, Parkinson disease protein 7 (Homo sapiens); test: Binding affinity to recombinant human PARK7 at 5 uM incubated for 1 hrs by coomassie staining based SDS-PAGE fluorescence scanning analysis relative to control
[13] = target: T1, Parkinson disease protein 7 (Homo sapiens); test: Binding affinity to PARK7 in HEK293T cells assessed as band shift at 5 uM incubated for 24 hrs by SDS-PAGE based fluorescence scanning immunoblotting analysis; assay type: cell-based; summary of the method: as §3
[14] = target: T2, Protein cereblon/Parkinson disease protein 7 (Homo sapiens); test: PROTAC activity at CRBN/PARK7 in human A549 cells assessed as induction of PARK7 degradation at 0.1 to 5 uM incubated for 8 hrs by Western blot analysis; assay type: cell-based; settings: dose 0.1-5 µM; summary of the method: as §2
A549 [15] = test: Downregulation of DOP1B protein level in human A549 cells at 5 uM incubated for 8 hrs by TMT-based total proteome profiling; assay type: functional, cell-based
Summary of the method: (§4)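 A549 cells treated 2 days after seeding with 5 μM compound, or DMSO, for 8 h. Lysed in 5% SDS buffer; 100 μg protein reduced, alkylated and trypsin-digested. Peptides TMTpro-labelled, pooled, high-pH fractionated and analysed by nano-LC-MS/MS; fold change and p-value taken against DMSO.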

A549 [16] = test: Downregulation of TM7SF3 protein level in human A549 cells at 5 uM incubated for 8 hrs by TMT-based total proteome profiling; assay type: functional, cell-based; summary of the method: as §4
A549 [17] = test: Effect on PARK7 protein level in human A549 cells at 5 uM incubated for 8 hrs by TMT-based total proteome profiling; assay type: functional, cell-based; summary of the method: as §4
[18] = target: T2, Protein cereblon/Parkinson disease protein 7 (Homo sapiens); test: (§5) PROTAC activity at CRBN/PARK7 in human A549 cells assessed as induction of PARK7 degradation at 5 uM preincubated with pomalidomide for 4 hrs followed by compound addition and measured after 8 hrs by Western blot analysis; assay type: cell-based
Summary of the method: (§6)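 A549 cells pretreated 4 h with 5 μM pomalidomide, 5 μM PARK7 inhibitor or 10 μM MG-132, then given PROTAC (5 μM) for a further 8 h. PARK7 level assessed by lysis, SDS-PAGE and immunoblot.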

[19] = target: T2, Protein cereblon/Parkinson disease protein 7 (Homo sapiens); test: PROTAC activity at CRBN/PARK7 in human A549 cells assessed as induction of PARK7 degradation at 5 uM incubated for 4 to 24 hrs by Western blot analysis; assay type: cell-based; settings: time 4-24 hrs
Summary of the method: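 A549 cells exposed to PROTAC at 5 μM for varying times across the 4–24 h window. Lysates analysed by SDS-PAGE and anti-PARK7 immunoblot.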

[20] = target: T2, Protein cereblon/Parkinson disease protein 7 (Homo sapiens); test: PROTAC activity at CRBN/PARK7 in human A549 cells assessed as induction of PARK7 degradation at 5 uM incubated for 8 hrs by TMT-based total proteome profiling; assay type: cell-based; summary of the method: as §4
[21] = target: T2, Protein cereblon/Parkinson disease protein 7 (Homo sapiens); test: PROTAC activity at CRBN/PARK7 in human NCI-H1299 cells assessed as induction of PARK7 degradation incubated for 8 hrs by Western blot analysis; assay type: cell-based; settings: dose 0.1-5 µM
Summary of the method: (§7)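 HeLa, H1299 or MCF7 cells (DMEM, 7.5% FBS) treated with a PROTAC concentration series for 8 h. Lysates analysed by SDS-PAGE and anti-PARK7 immunoblot.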

[22] = target: T2, Protein cereblon/Parkinson disease protein 7 (Homo sapiens); test: as §5, with “(R)-1-cyano-N-(5-(2-fluoro-5-(1H-1,2,3-triazol-1-yl)benzoyl)-4,5,6,7-tetrahydrothiazolo[5,4-c]pyridin-2-yl)pyrrolidine-3-carboxamide” for “pomalidomide”; assay type: cell-based; summary of the method: as §6
[23] = target: T2, Protein cereblon/Parkinson disease protein 7 (Homo sapiens); test: PROTAC activity at CRBN/PARK7 in human HeLa cells assessed as induction of PARK7 degradation incubated for 8 hrs by Western blot analysis; assay type: cell-based; settings: dose 0.1-5 µM; summary of the method: as §7
[24] = target: T2, Protein cereblon/Parkinson disease protein 7 (Homo sapiens); test: PROTAC activity at CRBN/PARK7 in human MCF7 cells assessed as induction of PARK7 degradation incubated for 8 hrs by Western blot analysis; assay type: cell-based; settings: dose 0.1-5 µM; summary of the method: as §7
[25] = target: T2, Protein cereblon/Parkinson disease protein 7 (Homo sapiens); test: PROTAC activity at CRBN/PARK7 in human A549 cells assessed as induction of PARK7 degradation at 5 uM preincubated with MG-132 for 4 hrs followed by compound addition and measured after 8 hrs by Western blot analysis; assay type: cell-based; summary of the method: as §6
[26] = target: T1, Parkinson disease protein 7 (Homo sapiens); test: Binding affinity to recombinant human PARK7 at 1 uM incubated for 1 hrs by coomassie staining based SDS-PAGE fluorescence scanning analysis relative to control

Chain of Ubiquitin carboxyl-terminal hydrolase isozyme L1 (Homo sapiens) (P09936 whole entry, looked up): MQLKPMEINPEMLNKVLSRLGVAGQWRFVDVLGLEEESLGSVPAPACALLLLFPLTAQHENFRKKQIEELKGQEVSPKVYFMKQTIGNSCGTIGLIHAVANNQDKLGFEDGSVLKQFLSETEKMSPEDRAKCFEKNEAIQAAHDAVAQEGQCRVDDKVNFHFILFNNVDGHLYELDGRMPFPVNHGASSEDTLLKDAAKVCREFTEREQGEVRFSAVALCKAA
T2 sequence (Q96SW2 whole entry, looked up, one chain of several): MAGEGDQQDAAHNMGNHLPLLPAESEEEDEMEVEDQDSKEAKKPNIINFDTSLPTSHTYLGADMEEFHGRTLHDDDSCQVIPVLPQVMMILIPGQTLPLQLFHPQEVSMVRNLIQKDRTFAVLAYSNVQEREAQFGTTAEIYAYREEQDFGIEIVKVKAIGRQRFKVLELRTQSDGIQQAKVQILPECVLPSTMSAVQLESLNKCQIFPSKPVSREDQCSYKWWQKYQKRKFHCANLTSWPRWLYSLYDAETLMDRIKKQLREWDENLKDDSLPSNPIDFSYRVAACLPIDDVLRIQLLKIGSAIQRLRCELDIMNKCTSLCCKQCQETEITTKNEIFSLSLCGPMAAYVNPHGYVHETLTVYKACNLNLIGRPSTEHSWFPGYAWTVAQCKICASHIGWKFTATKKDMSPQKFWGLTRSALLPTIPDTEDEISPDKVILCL

- inhibition [1]: Active
SMILES: Cc1cc(C(=O)N2CCc3nc(NC(=O)[C@@H]4CCN(C#N)C4)sc3C2)ccc1Br

- Activity [2]: Active
- Drug uptake [3]: Active
- Activity [4]: Active
- Activity [5]: 100%
- Activity [6]: Dose-Dependent Effect
SMILES: CC[N+]1=C(/C=C/C=C/C=C2/N(CCCCCC(=O)NCCCc3cn(CC(=O)N4CCN(S(=O)(=O)c5cccc(C(=O)N6CCc7nc(NC(=O)[C@@H]8CCN(C#N)C8)sc7C6)c5)CC4)nn3)c3ccc(S(=O)(=O)[O-])cc3C2(C)C)C(C)(C)c2cc(S(=O)(=O)O)ccc21
- Activity (A549 (Homo sapiens)): Active
- Activity (A549 [7]): Active

- Activity [8]: Active
SMILES: N#CN1CC[C@@H](C(=O)Nc2nc3c(s2)CN(C(=O)c2cc(-n4cc(COCCOCCOCCNc5cccc6c5C(=O)N(C5CCC(=O)NC5=O)C6=O)nn4)ccc2F)CC3)C1 (stereo partly specified)

- inhibition [1]: inactive
- Activity [9]: Active
SMILES: CC(=O)N1CCN(S(=O)(=O)c2cccc(C(=O)N3CCc4nc(NC(=O)[C@@H]5CCN(C#N)C5)sc4C3)c2)CC1

- inhibition [1]: Active
SMILES: N#CN1CC[C@@H](C(=O)Nc2nc3c(s2)CN(C(=O)c2cccc(-c4ncon4)c2)CC3)C1

- inhibition [1]: Active
SMILES: Cc1csc(-c2cccc(C(=O)N3CCc4nc(NC(=O)[C@@H]5CCN(C#N)C5)sc4C3)c2)n1

- inhibition [10]: inactive
SMILES: N#CN1CC[C@@H](C(=O)Nc2nc3c(s2)CN(C(=O)CN=[N+]=[N-])CC3)C1

- inhibition [1]: Active
SMILES: N#CN1CC[C@@H](C(=O)Nc2nc3c(s2)CN(C(=O)c2cnc(-c4cccs4)s2)CC3)C1

- inhibition [1]: inactive
SMILES: N#CN1CC[C@@H](C(=O)Nc2nc3c(s2)CN(C(=O)c2cccc(S(=O)(=O)N4CCOCC4)c2)CC3)C1
- Activity (A549 [11]): Non-Toxic

- Activity [12]: 100%
- Activity [2]: inactive
- Activity [13]: inactive
- Activity [6]: Dose-Dependent Effect
SMILES: CC1=CC(C)=[N+]2C1=C(CCCCc1cn(CC(=O)N3CCN(S(=O)(=O)c4cccc(C(=O)N5CCc6nc(NC(=O)[C@@H]7CCN(C#N)C7)sc6C5)c4)CC3)nn1)c1c(C)cc(C)n1[B-]2(F)F

- Activity [14]: inactive
SMILES: N#CN1CC[C@@H](C(=O)Nc2nc3c(s2)CN(C(=O)c2cccc(S(=O)(=O)N4CCN(C(=O)Cn5cc(COCCOCCNc6cccc7c6C(=O)N(C6CCC(=O)NC6=O)C7=O)nn5)CC4)c2)CC3)C1 (stereo partly specified)

- inhibition [1]: inactive
SMILES: N#CN1CC[C@@H](C(=O)Nc2nc3c(s2)CN(C(=O)c2cc(-n4ccnn4)ccc2F)CC3)C1
- Activity (A549 [15]): Active
- Activity (A549 [11]): Non-Toxic
- Activity (A549 [16]): Active
- Activity (A549 [17]): inactive

- Activity [18]: inactive
- Activity [19]: Active
- Activity [14]: Active
- Activity [20]: Active
- Activity [21]: Dose-Dependent Effect
- Activity [22]: inactive
- Activity [23]: Dose-Dependent Effect
- Activity [24]: Dose-Dependent Effect
- Activity [25]: inactive
SMILES: N#CN1CC[C@@H](C(=O)Nc2nc3c(s2)CN(C(=O)c2cc(-n4cc(COCCOCCNc5cccc6c5C(=O)N(C5CCC(=O)NC5=O)C6=O)nn4)ccc2F)CC3)C1 (stereo partly specified)
- Activity (A549 [15]): Active
- Activity (A549 [16]): Active

- Activity [2]: Active
- Drug uptake [3]: Active
- Activity [4]: Active
- Activity [6]: Dose-Dependent Effect
- Activity [26]: 100%
SMILES: CC[N+]1=C(/C=C/C=C/C=C2/N(CCCCCC(=O)NCCCc3cn(-c4ccc(F)c(C(=O)N5CCc6nc(NC(=O)[C@@H]7CCN(C#N)C7)sc6C5)c4)nn3)c3ccc(S(=O)(=O)O)cc3C2(C)C)C(C)(C)c2cc(S(=O)(=O)[O-])ccc21
- Activity (A549 (Homo sapiens)): Active
- Activity (A549 [7]): Active

- Activity [14]: inactive
SMILES: N#CN1CC[C@@H](C(=O)Nc2nc3c(s2)CN(C(=O)c2cccc(S(=O)(=O)N4CCN(C(=O)Cn5cc(COCCOCCOCCNc6cccc7c6C(=O)N(C6CCC(=O)NC6=O)C7=O)nn5)CC4)c2)CC3)C1 (stereo partly specified)
